Shown are actives, neighbours in structure and some others; about 1.9% of the full set was active somewhere.
HCV core dimer: HCV core protein dimerization inhibition; TR-FRET GST/Flag-core106 dimerization, 1536-well; inhibition, % at 5 µM; 0.33% of 300,000 active;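 active means inhibition above the mean of all tested compounds plus 3 SD, set per screening campaign, cut at about 45% in these data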
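test system = GST/Flag-tagged HCV core106 proteins | probe or stimulus = Eu donor and XL665 acceptor anti-tag antibodies | times = compound-protein-antibody incubation 4 h at 22.5 °C | signal = TR-FRET, excitation 340 nm, emission 617 and 671 nm | measure = percent inhibition of core106 dimerization signal | controls = wells lacking GST-core106 and wells with excess unlabelled core106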
EBNA-1 inhibitor: blocks EBNA-1 binding to DNA; 0.34% of 300,000 active; AID 1950; inhibition, % at 14.8 µM; EBNA-1 DNA binding, fluorescence polarization; in the data active means inhibition above about 28%
PP1 counter: counter-screen for PP5 inhibitors: inhibitors of human PP1-alpha. P62136. purified PP1alpha, OMFP fluorescence. inhibition, % at 6.7 µM. 0.9% of 320,000 active;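 active means inhibition above the mean inhibition of all tested compounds plus 3 SD, computed separately for each screening campaign, cut at about 15% in these data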
Target sequence (P62136 whole entry, looked up): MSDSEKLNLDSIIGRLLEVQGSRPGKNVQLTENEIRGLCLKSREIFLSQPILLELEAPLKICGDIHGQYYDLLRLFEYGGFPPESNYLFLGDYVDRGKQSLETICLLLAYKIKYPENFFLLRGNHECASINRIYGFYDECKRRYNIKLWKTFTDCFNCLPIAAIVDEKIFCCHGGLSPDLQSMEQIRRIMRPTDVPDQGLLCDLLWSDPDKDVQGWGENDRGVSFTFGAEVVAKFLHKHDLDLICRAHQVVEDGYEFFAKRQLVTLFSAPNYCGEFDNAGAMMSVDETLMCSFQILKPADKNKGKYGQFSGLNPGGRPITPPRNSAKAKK
NS3 helicase inh: HCV NS3 helicase inhibition; NS3 helicase DNA unwinding, Cy5 molecular beacon fluorescence; inhibition, % at 10.9 µM; 0.56% of 290,000 active;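 active means inhibition above the mean of all tested compounds plus 3 SD, set per campaign, cut at about 35% in these data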;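 further: 0% = DMSO wells and 100% = thioflavine S control wells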
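Test system: hepatitis C virus NS3 helicase domain fragment enzyme. Also added: annealed dual-labelled DNA beacon duplex, ATP-started. Timing: 60 min unwinding reaction at 25 °C after ATP addition. Technique: Cy5 fluorescence. Measure: % inhibition of unwinding.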
ZTA counter: blocks Epstein-Barr virus ZTA, an EBNA-1 counter-screen. P03206. ZTA-DNA binding, fluorescence polarization. inhibition, % at 11 µM. 0.15% of 320,000 active. AID 2234; in the data active means inhibition above about 33%
Target sequence (P03206 whole entry, looked up): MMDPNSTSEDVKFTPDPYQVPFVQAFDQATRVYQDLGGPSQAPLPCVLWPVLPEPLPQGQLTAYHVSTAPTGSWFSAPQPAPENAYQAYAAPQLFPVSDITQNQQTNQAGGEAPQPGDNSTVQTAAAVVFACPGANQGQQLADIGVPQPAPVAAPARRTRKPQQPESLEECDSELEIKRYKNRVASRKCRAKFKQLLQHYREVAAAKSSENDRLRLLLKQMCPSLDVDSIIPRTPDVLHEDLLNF
EBNA-1 confirm: EBNA-1 (EBV) inhibition, confirmation; shares compounds with EBNA-1 inhibitor; Recombinant EBNA-1 DBD, Cy5-DNA fluorescence polarization; inhibition, % at 14.8 µM; 35% of 830 active; AID 2292;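 active means mean inhibition across replicates above a set limit taken from the earlier primary screen, cut at about 28% in these data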;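 further: plate controls were EBNA-1 protein with DMSO for no effect and wells lacking EBNA-1 for full effect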
ZTA DNA inh trip: ZTA (EBV) inhibition, triplicate counter-screen | shares compounds with EBNA-1 inhibitor | Zta-ZRE DNA binding, Cy5 fluorescence polarization | inhibition, % at 11.1 µM | 830 tested, under 10 active;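 active means mean inhibition over triplicates above a set limit taken from the primary EBNA-1 screen, cut at about 37% in these data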;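 further: purified full length Zta protein with Cy5 labeled ZRE DNA probe; 0% = Zta with DMSO and 100% = wells lacking Zta protein; inhibitors lower polarization by freeing the labeled DNA probe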
Active calls of the source: *; . = no result shown.

SMILES	HCV core dimer	EBNA-1 inhibitor	PP1 counter	NS3 helicase inh	ZTA counter	EBNA-1 confirm	ZTA DNA inh trip
O=C1CC(Nc2ccccc2)C(=O)N1c1ccc(N2CCOCC2)cc1 (stereo not given)	5	12	-2	3	-1	.	.
CCN(CC)C(=O)CN1CCC(c2nc3cc(C)c(C)cc3[nH]2)CC1	0	7	-3	0	-15	.	.
CS(=O)(=O)c1ccc(Cl)c(NC(=O)Cc2c(F)cccc2Cl)c1	11	44*	-4	-9	-6	30*	-12
c1ccc(C2=Nn3c(nnc3-c3cc(-c4ccccc4)n[nH]3)SC2)cc1	28	0	13	-13	2	.	.
Cc1ccc(S(=O)(=O)N2CCOCC2)cc1NC(=O)CSc1nc2ccccc2c(=O)n1Cc1ccccc1	17	33*	4	-24	-2	13	18
Cc1nnc(NC(=O)CSc2ncnc3scc(-c4ccccc4)c23)s1	5	34*	11	1	13	29*	-7
NC(=O)c1ccc(NC(=O)COC(=O)/C=C/c2ccc3c(c2)OCO3)cc1	7	32*	-3	24	15	2	-9
O=C(COC(=O)c1cc(Cl)ccc1Cl)Nc1ccc2[nH]c(=O)[nH]c2c1	-3	85*	0	.	-7	28*	3
O=C(Nc1nc(-c2ccco2)c(-c2ccco2)s1)c1c(F)cccc1Cl	.	.	4	.	16	.	.
CC(=O)Oc1ccc(C(=O)Nc2cccc(C(=O)NC(C)(C)C)c2)cc1	-2	-22	-1	5	-11	.	.
CCOc1nc(NC2CCCC2)nc(N2CCC(C)CC2)n1	-6	-1	-1	-9	-16	.	.
O=C(CSc1nc2ccccc2c(=O)n1-c1ccccc1)c1cccc([N+](=O)[O-])c1	14	32*	-6	.	6	27	0
CS(=O)(=O)N(CC(=O)N/N=C/c1ccc(OCC(=O)N2CCOCC2)cc1)c1ccccc1Cl	-7	36*	-2	0	-17	-1	-5
Cc1cccc(S(=O)(=O)Nc2nc3ccccc3nc2OC(C)C)c1	16	14	-2	3	8	.	.
CC(=O)N1N=C(c2ccco2)CC1c1ccc(Br)cc1 (stereo not given)	9	8	2	12	16	.	.
Cc1cc(NC(=O)CSc2nc3ccccc3c(=O)n2Cc2ccc(F)cc2)no1	0	57*	-2	1	-2	23	14
CCCCC(CC)CNC(=O)Cn1c(=S)[nH]c2ncccc2c1=O (stereo not given)	-3	11	-3	-10	-11	.	.
O=C(Nc1ccc(Cc2ccncc2)cc1)c1cccc([N+](=O)[O-])c1	-3	-3	0	-1	-12	.	.
CCc1c(C)sc2nc(SCC(=O)Nc3cc(C)on3)n(CCOC)c(=O)c12	5	34*	3	14	9	12	-13
Cc1ccc(N2CCN(C3=NC(=O)/C(=C\c4cn[nH]c4-c4ccccc4)S3)CC2)cc1	24	93*	7	7	-6	43*	-3
CCOc1ccc(/C=N/NC(=O)CCC(=O)Nc2ccc(F)cc2)cc1	8	2	-2	4	-4	.	.
CCOC(=O)c1cnn(-c2ccc([N+](=O)[O-])cc2)c1N	-3	10	0	-7	-1	.	.
COc1cccc(/C(O)=C2/C(=O)C(=O)N(Cc3ccco3)C2c2ccncc2)c1 (stereo not given)	0	0	3	-7	-14	.	.
C=C(C)C(=O)Nc1cccc(C2=NOC3(C2)C[C@H](C(N)=O)N(C(=O)CC)C3)c1 (stereo not given in full)	-76	12	7	.	21	.	.
Cc1ccc(NC(=O)CN2C(=O)S/C(=C/c3ccncc3)C2=O)cc1	3	3	2	4	-3	.	.
SMILES	HCV core dimer	EBNA-1 inhibitor	PP1 counter	NS3 helicase inh	ZTA counter	EBNA-1 confirm	ZTA DNA inh trip
CC[n+]1ccc(/C=C/c2c[nH]c3ccccc23)cc1	-20	42*	-4	-4	10	5	-1
Cc1ccc(S(=O)(=O)N2CCC(C(=O)OCC(=O)N3CCc4ccccc43)CC2)cc1	6	33*	2	-7	-7	7	2
CCNC(=S)N/N=C/c1c(C)nn(-c2cccc(Cl)c2)c1Cl	17	57*	-2	-5	12	48*	0
COc1cccc(N2CCN(S(=O)(=O)c3cc4c(cc3Cl)NC(=O)CO4)CC2)c1	20	32*	1	10	12	21	3
O=C(NC(=S)NCc1nc2ccccc2[nH]1)c1ccc(F)cc1	4	33*	-1	-3	20	-13	-12
COc1ccc(/C=N/N2CCN(c3ccccc3OC)CC2)cc1OC	-4	-2	3	4	-9	.	.
CCOC(=O)Cc1csc(N/N=C/c2ccccc2)n1	-2	-6	-1	1	3	.	.
CCOc1ccc(NC(=O)c2ccc(NC(=S)NC3CC3)cc2)cc1	12	38*	-3	8	17	28*	-5
COc1ccc(Nc2nc(Cl)nc(NCc3ccco3)n2)c(OC)c1	-1	29*	0	-2	1	15	-6
O=C(CSc1ccc(Cl)cc1)N/N=C/c1ccc([N+](=O)[O-])o1	-7	-11	2	36	-21	.	.
CCOc1ccc(NC(=O)CCC(=O)N/N=C/c2ccc3c(c2)OCO3)cc1	-2	35*	2	-7	2	18	2
Cc1ccc(OCC(=O)Nc2ccc(S(=O)(=O)Nc3ccccn3)cc2)cc1C	6	43*	-2	-1	-1	-1	11
CN(C)S(=O)(=O)c1cccc(COC(=O)CCNC(=O)c2ccc([N+](=O)[O-])cc2)c1	.	.	-4	.	4	.	.
O=c1[nH]c(NNC(=S)NCc2ccccc2)nc2c1C1(CCCCC1)Cc1ccccc1-2	13	6	12	15	-6	.	.
CCOc1ccc(NC(=O)CN2CCc3cc4c(cc3C2)OCCCO4)cc1OCC	-10	-11	0	-4	-1	.	.
CC(=O)Nc1ccc(NC(=O)CSc2ccc(-c3ccc4c(c3)OCO4)nn2)cc1	-5	49*	0	10	6	24	3
O=C1CSCN1c1ccc(Cl)cc1	11	14	2	-5	8	.	.
CCN(CC(=O)Nc1ccccc1OC)C(=O)c1cc(-c2ccccc2)nn1-c1ccccc1	9	45*	3	.	2	-6	-11
N#Cc1ccc(NC(=O)CSc2cn[nH]n2)cc1	0	-6	0	9	-2	.	.
Cc1ccc(N2CC(C(=O)Nc3nnc(SCC(=O)Nc4cc(C)on4)s3)CC2=O)cc1 (stereo not given)	28	34*	-1	12	11	9	-4
FC(F)(F)c1ccc(C2Nc3cccc4cccc(c34)N2)cc1	.	.	.	23	.	.	.

Source: PubChem (The Scripps Research Institute Molecular Screening Center)
